Screens: PubChem BioAssay, The Scripps Research Institute Molecular Screening Center
The list is not random: actives were taken first. Their share in the collection is about 1.8%.
PME-1 inh: PME-1 (human) inhibition | inhibition, % at 5.9 µM | recombinant PME-1, FP-Rh probe fluorescence polarization | Q9Y570 | hit rate 0.53% among 320,000;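 active = inhibition above the campaign mean of all compounds plus 3 SD, cut at about 26% in these data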;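 also: competitive labeling of PME-1 active site by serine hydrolase directed probe; 0% = PME-1 with DMSO and 100% = wells lacking PME-1 enzyme; inhibitors block probe labeling so polarization falls and inhibition rises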
HTRA1 inh: blocks human HTRA1 serine peptidase; inhibition, % at 5.96 µM; Q92743; recombinant HTRA1, FP-rhodamine activity-based probe, fluorescence polarization; hit rate 0.5% among 340,000; in the data active = inhibition above about 36%;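 also: 0% = enzyme with DMSO and 100% = wells lacking enzyme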
mABHD4 FP: ABHD4 (mouse) inhibition, primary FP screen. Q8VD66. purified mABHD4, FP-Rh probe fluorescence polarization. inhibition, % at 8.92 µM. hit rate 0.54% among 370,000. AID 720543;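 active = inhibition exceeding the mean over every tested compound plus 3 SD, cut at about 30% in these data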;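 also: 0% = plate median of compound wells and 100% = S159A mutant with DMSO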
Target sequence (Q8VD66 whole entry, looked up): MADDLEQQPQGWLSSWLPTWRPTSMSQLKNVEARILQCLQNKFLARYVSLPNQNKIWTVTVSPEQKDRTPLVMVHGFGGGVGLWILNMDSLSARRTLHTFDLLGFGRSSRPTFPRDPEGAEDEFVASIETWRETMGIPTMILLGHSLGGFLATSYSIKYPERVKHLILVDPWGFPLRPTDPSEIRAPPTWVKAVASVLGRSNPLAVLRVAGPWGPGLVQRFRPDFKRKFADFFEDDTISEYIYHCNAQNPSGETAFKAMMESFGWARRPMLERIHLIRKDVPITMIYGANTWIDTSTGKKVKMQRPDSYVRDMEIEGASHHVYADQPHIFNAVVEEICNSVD
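assay system = mABHD4 protein | compound dosing = single nominal dose of 8.92 µM, 0.89% DMSO final | read-out basis = percent inhibition of probe binding, normalized to plate controls | schedule = Enzyme–compound pre-incubation 45 min, then probe 60 min, both 25 °C | detection = fluorescence polarization, excitation 525 nm, emission 598 nm, BODIPY TMR filters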
TCR CD3 inh: human TCR-CD3 binding inhibition; TAMRA-labeled TCR probe fluorescence, biochemical; inhibition, % at 9.4 µM; hit rate 0.37% among 360,000;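 also: recombinant mutant TCR 2C K166C tagged with TAMRA read by polarization; 0% = receptor in buffer alone and 100% = receptor with positive control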
Fam108B inh: blocks mouse Fam108B hydrolase in RBBP9 counter-screen. recombinant Fam108B, FP-Rh probe fluorescence polarization. inhibition, % at 9.51 µM. hit rate 0.33% among 300,000. AID 1947;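 active = inhibition above the screen mean inhibition plus 3 SD, computed separately per campaign, cut at about 18% in these data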;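 also: inhibitors lower polarization as less probe binds the enzyme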
SIAE primary: blocks human sialic acid acetylesterase | Q9HAT2 | SIAE FP-Rh probe binding, fluorescence polarization | inhibition, % at 9.66 µM | hit rate 0.69% among 370,000 | AID 1053197;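 active = inhibition above a cutoff: mean of compounds within the control limits plus 3 SD of those, cut at about 17% in these data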;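 also: 0% = plate median of compound wells and 100% = probe without SIAE protein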
Fam108b confirm: confirmation of mouse Fam108b serine hydrolase inhibitors. inhibition, % at 9.51 µM. hit rate 44% among 930. AID 1978. shares compounds with Fam108B inh. recombinant Fam108b, FP-Rh probe fluorescence polarization;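 active = inhibition above a limit from the primary screen, the mean over all compounds plus 3 SD, cut at about 19% in these data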;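 also: 0% = median of active Fam108b wells and 100% = catalytically dead S170A mutant; inhibitors free the probe so polarization falls as inhibition rises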
Fam108b ABPP HTS: mouse ABHD17B inhibition | inhibition, % at 20 µM | shares compounds with Fam108B inh | recombinant Fam108b, gel-based ABPP, fluorophosphonate probe | hit rate 44% among 260; in the data active = inhibition above about 40%
HTRA1 conf: HTRA1 (human) inhibition, confirmation. shares compounds with HTRA1 inh. recombinant HTRA1, FP-rhodamine activity-based probe, fluorescence polarization. inhibition, % at 5.96 µM. hit rate 66% among 1,600;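 active = mean inhibition over three repeats above a set limit taken from the earlier primary screen, cut at about 37% in these data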;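 also: 0% = HTRA1 with DMSO and 100% = wells lacking HTRA1; inhibitors block probe binding so polarization drops and inhibition rises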
BSA probe FL: interferes with TAMRA-BSA probe, flagging TCR-CD3 hits; shares compounds with TCR CD3 inh; TAMRA-labeled BSA probe fluorescence counterscreen; inhibition, % at 9.4 µM; hit rate 10% among 1,200; in the data active = inhibition above about 23%;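 also: 0% = buffer low control and 100% = reference high control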
TCR-CD3 conf: confirmation of human TCR-CD3 interaction inhibitors; shares compounds with TCR CD3 inh; TAMRA-labeled TCR probe fluorescence binding assay; hit rate 48% among 1,200; inhibition, % at 9.4 µM
mABHD4 conf: ABHD4 (mouse) inhibition, FP confirmation. inhibition, % at 8.92 µM. shares compounds with mABHD4 FP. purified mABHD4, FP-Rh probe fluorescence polarization. AID 720658. hit rate 55% among 1,800;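 active = mean inhibition across replicates above the hit cutoff set in the primary screen, cut at about 30% in these data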;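 also: 0% = wild-type ABHD4 with DMSO and 100% = catalytically dead S159A mutant with DMSO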
Active calls of the source: *. Rule as the data show it, unless noted: active = inhibition above about 19%; inactive = the rest.

Screening CCOc1cc(N2CCOCC2)c(OCC)cc1NC(=O)c1ccc(OC)cc1 returned PME-1 inh 5, HTRA1 inh 5, mABHD4 FP 2, TCR CD3 inh 6, Fam108B inh 5 and SIAE primary 7.
For CC1=Nc2nc(N3CCCCC3)c(C#N)c3c4c(nc(c23)N1)N(c1ccc(C(C)C)cc1)C(=O)C4 the results were PME-1 inh 14, HTRA1 inh 2, mABHD4 FP 44*, TCR CD3 inh 5, Fam108B inh 27*, SIAE primary 6, Fam108b confirm 14 and mABHD4 conf 42*.
Screening Oc1cccc(/C=N/Nc2ncnc3c2ncn3Cc2ccccc2)c1 returned PME-1 inh 2, HTRA1 inh 1, mABHD4 FP 6, TCR CD3 inh -8, Fam108B inh 0 and SIAE primary 8.
`O=C(NCCc1ccccc1)c1ccc2c(=O)[nH]c3c(C(=O)NCC4CCCO4)sc(=S)n3c2c1` (configuration not stated) gave PME-1 inh 23, HTRA1 inh 10, mABHD4 FP 50*, TCR CD3 inh 7, Fam108B inh 34*, SIAE primary -17, Fam108b confirm 35*, Fam108b ABPP HTS 20 and mABHD4 conf 36*.
Screening Nc1nc2ccccc2[nH]1 returned HTRA1 inh 2, mABHD4 FP 4, TCR CD3 inh 3 and SIAE primary -3.
Screening CC(C)N1Cc2nnn(Cc3ccc(F)cc3)c2-c2cc(F)ccc2S1(=O)=O returned mABHD4 FP -11 and SIAE primary -6.
CC1=NN(c2ccccc2)C(=O)/C1=C/c1c(O)n(-c2ccc(F)cc2)[nH]c1=O was read as PME-1 inh 51*, HTRA1 inh 10, mABHD4 FP 37*, TCR CD3 inh 9, Fam108B inh 46*, SIAE primary -20, Fam108b confirm 51*, Fam108b ABPP HTS 5 and mABHD4 conf 47*.
O=C(N=C1N(CC2CC2)CC2(C=C3CCCCC3n3c(=O)n(-c4ccccc4)c(=O)n32)N1C(=O)OCc1ccccc1)c1ccccc1 (configuration not stated) was read as mABHD4 FP 1 and SIAE primary 2.
For O=C(O)CC(C(=O)O)N1C(=O)/C(=C/C=C/c2ccco2)SC1=S (configuration not stated) the results were PME-1 inh -34, HTRA1 inh 22, mABHD4 FP 35*, TCR CD3 inh 3, Fam108B inh 34*, SIAE primary -8, Fam108b confirm 4 and mABHD4 conf 3.
Screening CC1(Cc2ccccc2F)C(=O)Nc2c(Cl)ccc(Cl)c21 (configuration not stated) returned mABHD4 FP -6, TCR CD3 inh -9 and SIAE primary -3.
Brc1ccc(N/N=C(/N=Nc2nn[nH]n2)c2ccccc2)cc1 was read as PME-1 inh 51*, HTRA1 inh 62*, mABHD4 FP 91*, TCR CD3 inh -2, Fam108B inh 25*, SIAE primary 17*, Fam108b confirm 28*, HTRA1 conf 88* and mABHD4 conf 104*.
Screening C[C@@H]1CN(C(=O)OC(C)(C)C)CCN1c1ccc(Br)c(C#N)c1 returned mABHD4 FP -3, TCR CD3 inh 8 and SIAE primary 5.
For O=C1CCC2(CCC(c3ccccc3)CC2)N1CCO (configuration not stated) the results were mABHD4 FP 1 and SIAE primary 2.
CCOc1cc(-c2cc(-c3ccccc3)nc(N)c2C#N)ccc1O was read as PME-1 inh 6, HTRA1 inh -11, mABHD4 FP -29, TCR CD3 inh 8, Fam108B inh -10 and SIAE primary -13.
For Cc1cccc2c(N=Nc3ccc(S(=O)(=O)Nc4ccc(Cl)cc4)cc3[N+](=O)[O-])c(O)[nH]c12 the results were PME-1 inh 23, HTRA1 inh 20, mABHD4 FP 40*, TCR CD3 inh 4, Fam108B inh 20*, SIAE primary 7, Fam108b confirm -23 and mABHD4 conf 38*.
Screening CN(c1ccccc1)c1ccc(/C=C(\CCC(=O)O)c2nc3ccccc3s2)cc1[N+](=O)[O-] returned PME-1 inh 11, HTRA1 inh 31, mABHD4 FP 69*, TCR CD3 inh 3, Fam108B inh 20*, SIAE primary 14, Fam108b confirm 14 and mABHD4 conf 62*.
`Cc1[nH]c2ccccc2c1/C=N/Nc1ccccc1[N+](=O)[O-]` gave PME-1 inh 47*, HTRA1 inh 68*, mABHD4 FP 59*, TCR CD3 inh -4, Fam108B inh 22*, SIAE primary 16, Fam108b confirm -8, HTRA1 conf 74* and mABHD4 conf 73*.
Screening O=[N+]([O-])c1cc(Cl)cc(/C=N/NC(=S)Nc2ccc(S(=O)(=O)N3CCOCC3)cc2)c1O returned PME-1 inh 19, HTRA1 inh 62*, mABHD4 FP 57*, TCR CD3 inh 42*, Fam108B inh 39*, SIAE primary 13, Fam108b confirm 31*, HTRA1 conf 59*, BSA probe FL -5, TCR-CD3 conf 43* and mABHD4 conf 118*.
Screening O=C(O)CSc1cc(NS(=O)(=O)c2ccc(Br)cc2)c2ccccc2c1O returned PME-1 inh 30*, HTRA1 inh 46*, mABHD4 FP 49*, TCR CD3 inh -5, Fam108B inh 22*, SIAE primary 13, Fam108b confirm 3, HTRA1 conf 18 and mABHD4 conf 49*.
Screening CC1(c2nc3ccccc3[nH]2)c2ccccc2C(=O)N1Cc1ccccn1 (configuration not stated) returned mABHD4 FP 0, TCR CD3 inh 0 and SIAE primary -7.
